The record followed here is ChEMBL document CHEMBL1130177, “6 beta-Propynyl-substituted steroids: mechanism-based enzyme-activated irreversible inhibitors of aromatase” (J Med Chem, 1997).

The nature of data set [1]: Selectivity index of Kcat/app Ki(inact). In a few lines: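 Lyophilized human placental microsomes (0.08-0.1 mg/mL protein) were preincubated at 37 °C with varied inhibitor concentrations and 0.1 mM NADPH in 0.1 M phosphate buffer, pH 7.4. Timed aliquots were diluted 10-fold in cold buffer. Residual activity was read as 3H2O release from 0.25 µM [1β-3H]androstenedione with an NADPH-generating system (30 min, 37 °C). Half-life versus 1/[I] (Kitz-Wilson) gave Ki(inact) and kcat. Duplicates.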

Data set [2] can be described thus: The T1/2 value was obtained from the time point at which each half-time reached 50% of its value at zero time. The format is ADME. In a few lines:
(§1)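 Inhibitor, various concentrations, preincubated at 37 °C with placental microsomes (0.08-0.1 mg/mL) and NADPH (0.1 mM) in 0.1 M phosphate pH 7.4. Aliquots taken over time, diluted 10-fold in cold buffer, then assayed with 0.25 µM [1β-3H]androstenedione plus NADPH-generating system, 30 min at 37 °C. Half-lives plotted against 1/[I] (Kitz-Wilson); Ki(inact) from X-intercept, T1/2 from Y-intercept; duplicate determinations.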

In data set [3] the target is T1, Aromatase (Homo sapiens, UniProt P11511).
T1 sequence (P11511 whole entry): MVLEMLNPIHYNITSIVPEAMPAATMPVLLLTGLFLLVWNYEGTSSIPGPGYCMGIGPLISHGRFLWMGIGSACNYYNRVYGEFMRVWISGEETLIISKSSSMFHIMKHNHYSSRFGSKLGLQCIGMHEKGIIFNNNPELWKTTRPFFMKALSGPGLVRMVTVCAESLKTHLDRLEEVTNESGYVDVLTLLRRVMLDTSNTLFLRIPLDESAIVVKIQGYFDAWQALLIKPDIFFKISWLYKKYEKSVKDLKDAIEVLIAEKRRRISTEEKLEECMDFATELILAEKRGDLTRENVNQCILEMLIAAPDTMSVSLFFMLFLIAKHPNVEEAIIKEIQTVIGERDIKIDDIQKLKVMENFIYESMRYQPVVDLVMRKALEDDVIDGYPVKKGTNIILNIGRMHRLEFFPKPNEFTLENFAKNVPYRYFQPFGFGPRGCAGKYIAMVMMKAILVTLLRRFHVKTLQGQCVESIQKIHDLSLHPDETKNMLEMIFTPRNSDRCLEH
Put plainly: Inhibition of human placental microsome Cytochrome P450 19A1. In a few lines:
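Tritiated-water release assay in 0.1 M phosphate pH 7.4. Lyophilized human placental microsomes (0.25 mg) with 0.25 µM [1β-3H]androstenedione, glucose 6-phosphate 5.3 mM, NADP 0.6 mM, G6PDH, 1.0 mM EDTA. Inhibitors from 10^-5 to 10^-8 M, added in ethanol. 15 min at 37 °C; CHCl3 extraction, then the aqueous phase counted by scintillation.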

Data set [4] can be described thus: Compound was tested for inactivation kinetic values. Particulars: read-out: Ki app (inact). In a few lines:
as §1

Data set [5] deals with T1, Aromatase. Put plainly: Binding affinity for human placental microsome Cytochrome P450 19A1 by nonlinear regression analysis. Particulars: read-out: Ki app. A digest of the protocol: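 Human placental microsomes (0.025-0.03 mg protein) in 1.0 mL 0.1 M phosphate buffer pH 7.4, 37 °C in air, 10 min, initial velocity conditions. [1β-3H]androstenedione diluted with unlabelled androstenedione, 0.005-0.25 µM. Inhibitor at 250, 375 and 500 nM, plus no-inhibitor controls and 0-min blanks. 3H2O release counted; Ki derived by regression analysis; duplicate determinations.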

The nature of data set [6]: The T1/2 values were obtained from the time point at which each half-time reached 50% of its value at zero time. The format is ADME. In a few lines: as §1

`C#CC[C@@H]1CC2C3CCC(=O)C3(C)CCC2C2(C)CCC(=O)C=C12` (some centres undefined) showed a Selectivity index in data set [1] of 21. The T1/2 in data set [2] is given as 7.6 min. In addition, on Aromatase [3], the concentration for half-maximal inhibition (IC50) – broadly, the concentration that gives 50% inhibition – came to 31 nM. For the same molecule, the KI (inactivation) in data set [4] turned out to be 72.4 nM. Besides, the Ki on Aromatase [5] turned out to be 10 nM.

`C#CC[C@H]1CC2C3CCC(=O)C3(C)CCC2C2(C)CCC(=O)C=C12` (some centres undefined) displayed an IC50 on Aromatase [3] of 176 nM. Further, at Aromatase [5], the Ki is 37 nM.

`C#CC[C@H]1CC2C(CCC3(C)C(=O)CCC23)C2CCC(=O)C=C21` (some centres undefined): the IC50 against Aromatase [3] was 187 nM. Moreover, at Aromatase [5], the Ki is 65.8 nM.

In data set [1], `C#CC[C@@H]1CC2C(CCC3(C)C(=O)CCC23)C2CCC(=O)C=C21` (some centres undefined) displayed a Selectivity index of 65. This molecule also showed a T1/2 in data set [2] of 8.9 min. The IC50 at Aromatase [3] worked out at 275 nM. In addition, the KI (inactivation) in data set [4] came to 19.8 nM. Moreover, at Aromatase [5], the Ki came out at 47.6 nM.

For `C#CC[C@]12CCC(=O)C=C1CC[C@@H]1[C@@H]2CC[C@]2(C)C(=O)CC[C@@H]12` [PLOMESTANE], the Selectivity index in data set [1] stood at 24. Also, in data set [6], the T1/2 is 8.9 min. Also, the IC50 at Aromatase [3] amounted to 56.2 nM. Also, the KI (inactivation) in data set [4] was 59.5 nM. The Ki on Aromatase [5] stood at 15.2 nM.
